Test results reported in ChEMBL document CHEMBL3526015, “Metabolism of the c-Fos/activator protein-1 inhibitor T-5224 by multiple human UDP-glucuronosyltransferase isoforms” (Drug Metab Dispos, 2011).

Assays:
[1] = molecular target: T1, UDP-glucuronosyltransferase 1A1 (Homo sapiens, UniProt P22309); test: Drug level assessed as human UGT1A1-mediated compound formation from 5 to 50 uM T-5224 after 60 mins in presence of UDP-glucuronic acid by HPLC method; assay type: ADME; conditions: recombinant enzyme, 1 h
T1 sequence (P22309 whole entry): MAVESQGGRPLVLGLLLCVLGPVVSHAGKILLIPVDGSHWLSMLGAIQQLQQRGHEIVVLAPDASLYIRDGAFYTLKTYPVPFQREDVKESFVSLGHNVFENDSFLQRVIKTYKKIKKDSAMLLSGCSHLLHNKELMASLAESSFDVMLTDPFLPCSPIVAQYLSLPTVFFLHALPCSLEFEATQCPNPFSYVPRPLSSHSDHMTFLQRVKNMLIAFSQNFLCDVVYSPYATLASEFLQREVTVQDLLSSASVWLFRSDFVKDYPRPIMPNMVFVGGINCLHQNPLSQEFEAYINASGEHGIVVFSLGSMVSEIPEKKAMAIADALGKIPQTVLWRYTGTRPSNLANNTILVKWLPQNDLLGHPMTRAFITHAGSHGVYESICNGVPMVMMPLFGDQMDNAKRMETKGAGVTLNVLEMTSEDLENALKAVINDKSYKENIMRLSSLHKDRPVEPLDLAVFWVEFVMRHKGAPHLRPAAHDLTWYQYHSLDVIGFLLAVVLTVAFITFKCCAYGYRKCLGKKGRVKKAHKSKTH
How it was run: (§1)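 Recombinant human UGT microsomes from baculovirus-infected insect cells, 0.1 mg protein/mL, in 50 mM Tris-HCl pH 7.5, 8 mM MgCl2, alamethicin. T-5224 in DMSO (2% v/v final). Preincubated 5 min at 37°C, started with 2 mM UDPGA, run 60 min at 37°C and stopped with acetonitrile. Glucuronides resolved by C18 HPLC with UV at 290 nm. Linearity was checked at 0.05–0.2 mg/mL protein and 10–60 min.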

[2] = molecular target: T2, UDP-glucuronosyltransferase 1A3 (Homo sapiens, UniProt P35503); test: Drug level assessed as human UGT1A3-mediated compound formation from 5 to 50 uM T-5224 after 60 mins in presence of UDP-glucuronic acid by HPLC method; assay type: ADME; conditions: recombinant enzyme, 1 h; how it was run: as §1
T2 sequence (P35503 whole entry): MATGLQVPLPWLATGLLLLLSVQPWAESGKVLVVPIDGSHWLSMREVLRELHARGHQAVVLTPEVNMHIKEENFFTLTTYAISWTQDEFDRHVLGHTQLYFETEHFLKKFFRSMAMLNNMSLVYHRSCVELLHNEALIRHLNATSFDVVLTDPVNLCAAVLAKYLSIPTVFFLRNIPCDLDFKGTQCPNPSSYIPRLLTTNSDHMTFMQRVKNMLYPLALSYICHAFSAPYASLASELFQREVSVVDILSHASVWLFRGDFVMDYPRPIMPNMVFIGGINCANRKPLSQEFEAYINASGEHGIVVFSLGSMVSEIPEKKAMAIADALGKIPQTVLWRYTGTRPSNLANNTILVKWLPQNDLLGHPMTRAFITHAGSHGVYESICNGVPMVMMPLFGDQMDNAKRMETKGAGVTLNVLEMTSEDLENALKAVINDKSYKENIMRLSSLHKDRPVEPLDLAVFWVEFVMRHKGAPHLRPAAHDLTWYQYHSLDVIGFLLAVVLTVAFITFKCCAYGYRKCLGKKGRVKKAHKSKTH

[3] = molecular target: T3, UDP-glucuronosyltransferase 1A8 (Homo sapiens, UniProt Q9HAW9); test: Drug level assessed as human UGT1A8-mediated compound formation from 5 to 50 uM T-5224 after 60 mins in presence of UDP-glucuronic acid by HPLC method; assay type: ADME; conditions: recombinant enzyme, 1 h; how it was run: as §1
T3 sequence (Q9HAW9 whole entry): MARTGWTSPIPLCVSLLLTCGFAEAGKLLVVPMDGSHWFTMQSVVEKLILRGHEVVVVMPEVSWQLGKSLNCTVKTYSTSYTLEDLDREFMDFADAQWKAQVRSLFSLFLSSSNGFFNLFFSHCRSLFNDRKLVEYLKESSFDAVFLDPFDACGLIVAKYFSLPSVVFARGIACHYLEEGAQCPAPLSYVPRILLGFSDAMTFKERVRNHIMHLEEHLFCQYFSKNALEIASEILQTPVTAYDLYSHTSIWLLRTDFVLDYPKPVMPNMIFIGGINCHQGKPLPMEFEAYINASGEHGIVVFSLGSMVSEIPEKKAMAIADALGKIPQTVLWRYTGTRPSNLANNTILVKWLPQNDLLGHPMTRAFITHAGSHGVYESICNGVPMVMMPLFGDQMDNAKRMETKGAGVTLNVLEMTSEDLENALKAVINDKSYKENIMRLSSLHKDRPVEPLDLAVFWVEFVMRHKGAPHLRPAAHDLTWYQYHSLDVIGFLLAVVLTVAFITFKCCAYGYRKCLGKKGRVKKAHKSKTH

[4] = molecular target: T1, UDP-glucuronosyltransferase 1A1; test: Drug level assessed as human UGT1A1-mediated compound formation from 5 to 50 uM T-5224 after 10 to 60 mins in presence of UDP-glucuronic acid by HPLC method; assay type: ADME; conditions: recombinant enzyme; how it was run: as §1
[5] = molecular target: T2, UDP-glucuronosyltransferase 1A3; test: Drug level assessed as human UGT1A3-mediated compound formation from 5 to 50 uM T-5224 after 10 to 60 mins in presence of UDP-glucuronic acid by HPLC method; assay type: ADME; conditions: recombinant enzyme; how it was run: as §1
[6] = molecular target: T3, UDP-glucuronosyltransferase 1A8; test: Drug level assessed as human UGT1A8-mediated compound formation from 5 to 50 uM T-5224 after 10 to 60 mins in presence of UDP-glucuronic acid by HPLC method; assay type: ADME; conditions: recombinant enzyme; how it was run: as §1
[7] = molecular target: T1, UDP-glucuronosyltransferase 1A1; test: Drug level assessed as human UGT1A1-mediated compound formation from 5 to 50 uM T-5224 after 60 mins in presence of UDP-glucuronic acid using 0.05 to 0.2 mg/ml by HPLC method; assay type: ADME; conditions: recombinant enzyme, 1 h; how it was run: as §1
[8] = molecular target: T2, UDP-glucuronosyltransferase 1A3; test: Drug level assessed as human UGT1A3-mediated compound formation from 5 to 50 uM T-5224 after 60 mins in presence of UDP-glucuronic acid using 0.05 to 0.2 mg/ml by HPLC method; assay type: ADME; conditions: recombinant enzyme, 1 h; how it was run: as §1
[9] = molecular target: T3, UDP-glucuronosyltransferase 1A8; test: Drug level assessed as human UGT1A8-mediated compound formation from 5 to 50 uM T-5224 after 60 mins in presence of UDP-glucuronic acid using 0.05 to 0.2 mg/ml by HPLC method; assay type: ADME; conditions: recombinant enzyme, 1 h; how it was run: as §1
Liver microsome [10] = test: Drug level in pooled human liver microsomes treated with T-5224 assessed as compound formation in presence of UDPGA by LC-MS/MS method; assay type: ADME
Liver microsome [11] = test: Drug level in pooled human liver microsomes treated with 10 uM T-5224 assessed as compound formation after 10 mins by HPLC method; assay type: ADME
How it was run: (§2)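 Pooled human liver microsomes at 0.5 mg protein/mL, or pooled intestinal microsomes at 0.25 mg/mL, in 50 mM Tris-HCl pH 7.5, 8 mM MgCl2, alamethicin, with 2 mM UDPGA. T-5224 at 10 μM, 10 min at 37°C after 5 min preincubation; stopped with acetonitrile. HPLC with UV at 290 nm. Linearity was tested over 0.1–1.0 mg/mL protein and 5–30 min.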

[12] = Drug level in pooled human intestinal microsomes treated with 10 uM T-5224 assessed as compound formation after 10 mins by HPLC method; assay type: ADME, Intestine, Microsome; how it was run: as §2
Liver microsome [13] = test: Drug level in pooled human liver microsomes treated with 10 uM T-5224 assessed as compound formation after 5 to 30 mins by HPLC method; assay type: ADME; how it was run: as §2
[14] = Drug level in pooled human intestinal microsomes treated with 10 uM T-5224 assessed as compound formation after 5 to 30 mins by HPLC method; assay type: ADME, Intestine, Microsome; how it was run: as §2
Liver microsome [15] = test: Drug level in pooled human liver microsomes treated with 10 uM T-5224 assessed as compound formation after 10 mins using 0.1 to 1.0 mg/ml microsomal protein content by HPLC method; assay type: ADME; how it was run: as §2
[16] = Drug level in pooled human intestinal microsomes treated with 10 uM T-5224 assessed as compound formation after 10 mins using 0.1 to 1.0 mg/ml microsomal protein content by HPLC method; assay type: ADME, Intestine, Microsome; how it was run: as §2

Drug metabolism [1]: metabolite_detected
Drug metabolism [2]: metabolite_detected
Drug metabolism [3]: metabolite_detected
Drug metabolism [4]: Dose-dependent effect
Drug metabolism [5]: Dose-dependent effect
Drug metabolism [6]: Dose-dependent effect
Drug metabolism [7]: Dose-dependent effect
Drug metabolism [8]: Dose-dependent effect
Drug metabolism [9]: Dose-dependent effect
Drug metabolism (Liver microsome [10]): metabolite_detected
Drug metabolism (Liver microsome [11]): metabolite_detected
Drug metabolism [12]: metabolite_detected
Drug metabolism (Liver microsome [13]): Dose-dependent effect
Drug metabolism [14]: Dose-dependent effect
Drug metabolism (Liver microsome [15]): Dose-dependent effect
Drug metabolism [16]: Dose-dependent effect
SMILES: O=C(O)CCc1cc(C(=O)c2ccc(OC3CCCC3)cc2O)ccc1OCc1ccc2c(O[C@@H]3O[C@H](C(=O)O)[C@@H](O)[C@H](O)[C@H]3O)noc2c1
